RGS4 block: RGS4 inhibitors, primary screen, cell-based, HEK293 M3R inducible RGS4, calcium flux. Regulator of G-protein signaling 4 (Homo sapiens), P49798. Fluo-4 calcium flux; active compounds read high; triggered by carbachol at its EC20. B-score at 10 µM. 310,000 compounds, 0.45% hits. AID 463165, 2010;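 active = B-score, a plate-corrected calcium signal, over three deviations above library mean, with baseline fluorescence within five deviations of library mean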;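 also: RGS4 expression induced by doxycycline in cells with stable M3 receptor; B-score is computed from the integrated fluorescence ratio over baseline after carbachol; higher B-score means a larger calcium signal and so more RGS4 inhibition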
Target sequence (P49798 whole entry, looked up): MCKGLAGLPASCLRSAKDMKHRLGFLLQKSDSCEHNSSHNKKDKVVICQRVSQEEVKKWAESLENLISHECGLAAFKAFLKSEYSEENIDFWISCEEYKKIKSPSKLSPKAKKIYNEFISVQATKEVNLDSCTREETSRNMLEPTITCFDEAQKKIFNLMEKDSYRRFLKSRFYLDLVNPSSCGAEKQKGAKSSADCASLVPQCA
MrgX1 PAM: positive allosteric modulators of MrgX1, primary screen, HEK293 cells, Fluo-4 calcium flux; Mas-related G-protein coupled receptor member X1 (Homo sapiens), Q96LB2; FDSS; active compounds read high; B-score at 10 µM; 310,000 compounds, 0.63% hits;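 active = plate-corrected calcium response at least 3 library SD above typical, normal starting fluorescence, not activating the receptor alone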;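 also: compound read alongside a low EC10 to EC30 dose of BAM8-22 agonist; peak minus trough fluorescence over baseline measured at the second addition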
Target sequence (Q96LB2 whole entry, looked up): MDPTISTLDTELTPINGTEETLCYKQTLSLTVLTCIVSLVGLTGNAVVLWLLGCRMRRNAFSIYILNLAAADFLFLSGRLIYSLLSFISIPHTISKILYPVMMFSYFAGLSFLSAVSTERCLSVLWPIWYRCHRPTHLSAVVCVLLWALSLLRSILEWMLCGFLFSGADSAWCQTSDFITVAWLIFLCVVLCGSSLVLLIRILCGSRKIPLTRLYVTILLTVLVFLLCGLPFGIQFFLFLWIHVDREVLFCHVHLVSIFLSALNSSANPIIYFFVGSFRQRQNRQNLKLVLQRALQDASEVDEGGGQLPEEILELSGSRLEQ
MrgX1 antagonist: antagonists of human MrgX1 receptor, primary screen, HEK293 cells, Fluo-4 calcium flux; BAM8-22 antagonism; active compounds read low; Mas-related G-protein coupled receptor member X1 (Homo sapiens), Q96LB2; B-score at 10 µM; 310,000 compounds, 1.3% hits;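 active = calcium-response B-score plate-corrected more than 3 library SD below zero, starting fluorescence within 5 deviations, no agonist response on first addition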;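 also: peak minus trough fluorescence over baseline after final BAM8-22 challenge near maximal dose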
RGS4 pot: RGS4 potentiators or activators, primary screen, cell-based, HEK293 M3R inducible RGS4, calcium flux; carbachol calcium flux Fluo4; active compounds read low; 310,000 compounds, 0.92% hits; B-score at 10 µM; AID 463111, 2010;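 active = B-score of the integrated calcium signal more than 4 SD below the library mean, with starting fluorescence not abnormally high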;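 also: negative B-score means reduced calcium response which marks RGS4 activation or potentiation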
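Also added: carbachol at ECmax as muscarinic agonist stimulus; Assay system: HEK293 cells with stable M3R and inducible RGS4; Timing: overnight RGS4 induction, 30 min dye load 37 °C, 20 min compound RT; Measured by: Fluo4-AM (2 µM) calcium-flux fluorescence, kinetic read.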
MrgX1 agonist: agonists of human MrgX1 receptor, primary screen, HEK293 cells, Fluo-4 calcium flux. Mas-related G-protein coupled receptor member X1 (Homo sapiens), Q96LB2. Fluo-4 calcium fluorescence, agonist mode; active compounds read high. B-score at 10 µM. 310,000 compounds, 0.44% hits. AID 588627, 2011;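 active = calcium response B-score plate-corrected fluorescence ratio at least 3 library SD, with starting fluorescence B-score inside 5 SD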
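System: HEK293 cells stably expressing human MrgX1 receptor; Dosing: test compound in the initial addition of three; Schedule: overnight plating, then 30 min 37 °C plus 30 min room-temperature dye loading; Detection: kinetic calcium dye fluorescence, Fluo-4 NW; Controls: per-plate positive and negative controls for Z′ factor.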
MrgX1 antag conf: MrgX1 receptor antagonists, duplicate retest, confirmation, HEK293 cells, Fluo-4 calcium flux; shares compounds with MrgX1 antagonist; BAM8-22 calcium flux; active compounds read low; remaining BAM8-22 calcium response % of control (active compounds read low), % at 10 µM; 2,300 compounds, 19% hits; AID 602420, 2012;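 active = remaining agonist calcium response no higher than 100% minus 3 SD of agonist-only control wells, with starting fluorescence near control levels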;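 also: agonist BAM8-22 given at a near maximal EC90 to ECmax level; peak minus minimum fluorescence divided by baseline after agonist addition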
HEK293 Ca flux: nonspecific calcium signal in parental HEK293, confirmation, counter-screen for MrgX1 antagonist project, parental HEK293 cells, Fluo-4 calcium flux | 4,000 compounds, 2% hits | Fluo-4 calcium fluorescence, FDSS | shares compounds with MrgX1 antagonist | fluorescence ratio F(max-min)/F0 at 10 µM;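 active = duplicate-averaged calcium fluorescence ratio at least three times the standard deviation of buffer wells, a nonspecific response in parental cells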
HEK293 Ca counter: calcium response in parental HEK293 cells, primary screen, counter-screen for MrgX1 allosteric activator project, cell-based, Fluo-4 calcium flux, duplicate. Fluo-4 fluorescence ratio; active compounds read high. 4,000 compounds, 0.4% hits. shares compounds with MrgX1 antagonist. AID 624114, 2012. fluorescence ratio F(max-min)/F0 at 10 µM;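 active = calcium fluorescence ratio, averaged over duplicates, at least 3 SD of the buffer-well ratio, meaning a nonspecific response in receptor-free cells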;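 also: untransfected parental HEK293 lacking MrgX1 used as counterscreen for MrgX1 allosteric activators; fluorescence change taken during the second addition on a kinetic imager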
HEK293 Ca cntr2: calcium response in parental HEK293 cells, primary screen, counter-screen for MrgX1 agonist project, cell-based, Fluo-4 calcium flux, duplicate, agonist mode | fluorescence ratio F(max-min)/F0 at 10 µM | 4,000 compounds, 8.7% hits | Fluo-4 calcium fluorescence (FDSS); active compounds read high | shares compounds with MrgX1 antagonist;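 active = calcium fluorescence ratio at least three times the spread of buffer wells, meaning a non-specific response in parental cells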
A number is an active result; – = inactive; · = not tested or not shown. An excerpt weighted towards active compounds, which were near 3.5% of everything screened.

SMILES	RGS4 block	MrgX1 PAM	MrgX1 antagonist	RGS4 pot	MrgX1 agonist	MrgX1 antag conf	HEK293 Ca flux	HEK293 Ca counter	HEK293 Ca cntr2
CCOC(=O)N1CCC(N2CCN(c3cc(C)ccc3C)CC2)CC1	–	–	-8.8	–	–	–	–	–	–
Cc1cnc(C(=O)OCC(=O)c2csc(N3CCCCC3)n2)cn1	–	–	-5.7	–	–	–	–	–	–
O=C(COc1cccc2ccccc12)Nc1ccc(Cl)cc1C(=O)O	–	–	-7.46	–	–	74.4%	–	–	–
Nn1c(SCC(=O)Nc2ccc(F)cc2)nnc1-c1ccccn1	–	–	–	–	–	·	·	·	·
CC(=O)c1ccc(NS(=O)(=O)c2ccc(N)cc2)cc1	–	–	–	–	–	·	·	·	·
CNc1c(C(=O)O)ccc2c1C(=O)c1ccccc1C2=O	–	–	-8.6	–	–	–	–	–	–
Cc1nc(CNS(=O)(=O)c2cccs2)cs1	–	–	–	–	–	·	·	·	·
CCN(CC)c1ccc(C(=O)O)cc1	–	–	-5.7	–	–	–	–	–	–
COc1ccccc1C/C(N)=N/OC(=O)COc1ccc(C)cc1C	–	–	–	–	–	·	·	·	·
COc1ccc(C(CC(=O)c2ccc(C)cc2)Nc2ccc([N+](=O)[O-])cc2)cc1 (stereo not drawn)	–	–	–	–	–	·	·	·	·
O=C(NC12CC3CC(CC(C3)C1)C2)c1ccc(-c2cccc(Cl)c2)o1	–	–	–	–	–	·	·	·	·
COCC(C)NC(=O)CCSc1nc(-c2ccc(OC)cc2)cc(C(F)(F)F)n1 (stereo not drawn)	–	–	–	–	–	·	·	·	·
O=[N+]([O-])c1cncc([N+](=O)[O-])c1Nc1ccccc1Cl	–	–	–	–	–	·	·	·	·
CCN(CC)S(=O)(=O)c1cccc(NC(=O)Nc2cccc(C(F)(F)F)c2)c1	–	–	-5.2	–	–	53%	–	–	–
Oc1c(C=Nc2cccnc2)sc2ccccc12	–	–	-4.9	–	–	–	–	–	–
COc1cccc(-c2cc3onc(-c4ccccc4)c3c(=O)n2C)c1	·	–	–	·	–	·	·	·	·
O=C(CCS(=O)(=O)Cc1ccccc1)NC1CCCCC1	–	–	-4.9	–	–	–	–	–	–
O=C(O)c1ccc2ncsc2c1	–	–	-5.6	–	–	68%	–	–	–
O=C(CSCc1ccccc1)N1CCN(c2ccc(F)cc2)CC1	–	–	–	–	–	·	·	·	·
CS/C(N)=N/C(=S)Nc1cccc(Cl)c1	–	–	-4.6	–	–	–	–	–	–
O=C(O)c1ccc(NC2=C(Cl)C(=O)c3ccccc3C2=O)cc1	–	–	-18	-7.3	–	14%	–	–	–
CNC(=O)CSc1nnc(-c2cccnc2)n1-c1ccc(C)cc1	–	–	-5.6	–	–	–	–	–	–
COc1ccc(C2CC(c3ccc(Cl)cc3Cl)Nc3nc(N)nn32)cc1 (stereo not drawn)	–	–	–	–	–	·	·	·	·
O=C1O/C(=C/c2ccccc2)N=C1c1ccccc1	–	–	-5	–	–	–	–	–	–
COc1ccc(CNC(=O)COC(=O)Cc2ccsc2)cc1	–	–	-4.5	–	–	–	–	–	–
SMILES	RGS4 block	MrgX1 PAM	MrgX1 antagonist	RGS4 pot	MrgX1 agonist	MrgX1 antag conf	HEK293 Ca flux	HEK293 Ca counter	HEK293 Ca cntr2
O=C(C1CCN(S(=O)(=O)c2cccs2)CC1)N1CCc2ccccc2C1	–	–	–	–	–	·	·	·	·
Cn1cccc1C1NC(=O)c2c(sc3c2CCC(C(C)(C)C)C3)N1 (stereo not drawn)	–	–	–	–	–	·	·	·	·
Cc1ccccc1Nc1c(-c2ccncc2)nc2ccc(Br)cn12	–	–	–	–	–	·	·	·	·
COC(=O)C1=C(C)NC(=O)C1(NC(=O)c1cccnc1)C(F)(F)F (stereo not drawn)	–	–	–	–	–	·	·	·	·
Cc1nn(CCCC(=O)Nc2sc3c(c2C#N)CCC3)c(C)c1[N+](=O)[O-]	–	–	–	–	–	·	·	·	·
O=C(O)c1ccccc1CSc1ncn[nH]1	–	–	-8.3	–	–	–	–	–	–
CCOC(=O)C1=C(C)NC(=S)NC1c1ccc(-c2ccc(Cl)cc2)o1 (stereo not drawn)	–	–	-4.83	–	–	–	–	–	–
Cc1ccc(CN2CCN(Cc3ccc(C)s3)CC2CCO)cc1 (stereo not drawn)	–	–	-5.1	–	–	–	–	–	–
CCN(CC)c1ccc(C(=O)N2CCN(Cc3ccccc3)CC2)cc1	–	–	–	–	–	·	·	·	·
CN1CCN(c2ccc(Cl)cc2NC(=O)CN2C(=O)NC(C)(c3ccccc3)C2=O)CC1 (stereo not drawn)	–	–	-4.5	–	–	–	–	–	–
CCc1nnc(NS(=O)(=O)c2ccc(NC(=S)NC(=O)/C=C/c3ccccc3)cc2)s1	–	–	–	–	–	·	·	·	·
O=C(Nc1cccc(S(=O)(=O)NC2=NCCC2)c1)c1cc(-c2ccco2)nc2ccccc12	–	–	–	–	–	·	·	·	·
Cc1ccc(C)c(-n2cc(CNCCc3cnccn3)c(-c3ccccc3)n2)c1	–	–	–	–	–	·	·	·	·
C#CCOCCOCCOCCNc1nc(N2CCN(C(=O)CCCCCCCCCCNC(=O)[C@@H](CCC(=O)O)n3cc(CCCCCN)nn3)CC2)nc(N2CCN(C(=O)CCCCCCCCCCNC(=O)[C@H](CO)n3cc(CCCCCN)nn3)CC2)n1	·	–	–	·	–	·	·	·	·
CCc1nnc(NS(=O)(=O)c2ccc(N=Cc3c(C)[nH]n(-c4cccc(Cl)c4)c3=O)cc2)s1	–	–	–	–	–	·	·	·	·
COc1ccc(C(=O)N2CCOC2CNC(=O)C(=O)NCc2ccc(F)cc2)cc1 (stereo not drawn)	–	–	-5.1	–	–	–	–	–	–

Bioassay records from PubChem BioAssay.
